Published values collected from several papers.
Each line is one published result; the experiments were not run side by side.
Target: Dual specificity mitogen-activated protein kinase kinase 2 (MAP2K2, Homo sapiens, UniProt P36507)

| SMILES | test | setting | endpoint | result |
| --- | --- | --- | --- | --- |
| CCN(CC)CCNC(=O)c1c(C)[nH]c(/C=C2\C(=O)Nc3ccc(F)cc32)c1C | cell-free assay | 0.5 µM | remaining signal | 25.4% |
| Oc1cccc(-c2nc(N3CCOCC3)c3oc4ncccc4c3n2)c1 | enzyme activity, inhibitor | 10 µM | remaining activity | 115% |
| CCC1(CC)NC(=O)c2c(c3ccc(Cl)c(Cl)c3n2C)C1C#N (centres unmarked) | thermal stability, DSF | 10 µM | ΔTm | -0.4 °C |
| CN(C(=O)c1ccccc1)c1cc(N(C)c2ccc3c(c2)CCc2ccc(C(=O)NCCN4CCOCC4)cc2C3=O)ccc1F | cell-free assay, competition with immobilised ligand | 1 µM | remaining binding | 100% |
| Cn1c2c(Cl)c(Cl)ccc2c2cc(N)[nH]c(=O)c21 | thermal stability, DSF | 10 µM | ΔTm | -0.1 °C |
| Cc1ccc(C(=O)Nc2ccc(CN3CCN(C)CC3)c(C(F)(F)F)c2)cc1C#Cc1cnc2cccnn12 | enzyme activity, inhibitor | 23.5 nM | remaining activity | 97% |
| COc1cc(/C=C/C(=O)CC(=O)/C=C/c2ccc(O)c(OC)c2)ccc1O | enzyme activity, inhibitor | 1 µM | activity vs control | 91% |
| CC(C)(C)c1nc(-c2cccc(NS(=O)(=O)c3c(F)cccc3F)c2F)c(-c2ccnc(N)n2)s1 | enzyme activity, inhibitor, radiometric | 1 µM | remaining activity | 91% |
| C[C@H](NC(=O)c1cnc2n1[C@](C)(Cc1ccc(C#N)cc1)C(=O)N2c1cc(Cl)c(F)c(Cl)c1)C(=O)NC1(c2ccccn2)CC1 | cell-free assay, competition with immobilised ligand | 1 µM | remaining binding | 90% |
| COc1cc(Cl)c(C(=O)N[C@@H](CN[C@H]2CC[C@@H](N)CC2)Cc2ccc(C#N)cc2)cc1-c1ccc(CN[C@H](C)c2ccc(C)cc2)o1 | enzyme activity, inhibitor | 1 µM | remaining activity | 115% |
| CN1CCC2(CC1)NC(=O)c1c(c3ccc(Cl)c(Cl)c3n1C)C2C#N (racemic) | thermal stability, DSF | 10 µM | ΔTm | -0.3 °C |
| O=C(Nc1cnn(-c2csc(C(=O)NC3COC3)c2)c1)Nc1ccccc1Cl | enzyme activity, inhibitor | 5 µM | remaining activity | 92.2% |
| N#Cc1ccc(Nc2ccc3[nH]c(=O)[nH]c3c2)c(Cl)c1 | cell-free assay, competition with immobilised ligand | 1 µM | remaining binding | 93% |
| CCCS(=O)(=O)Nc1ccc(F)c(C(=O)c2c[nH]c3ncc(-c4ccc(Cl)cc4)cc23)c1F | enzyme activity, inhibitor | 1 µM | inhibition | < 10% |
| Cn1c2c(c3ccc(Cl)c(Cl)c31)C(C#N)C1(CCCC1)NC2=O (centres unmarked) | thermal stability, DSF | 10 µM | ΔTm | -0.4 °C |
| O=S(=O)(NC1CCC(c2cc(F)ccc2F)(S(=O)(=O)c2ccc(Cl)cc2)CC1)C(F)(F)F (centres unmarked) | cell-free assay, competition with immobilised ligand | 1 µM | remaining binding | 100% |
| COc1cc2ncnc(Nc3ccc(Oc4ccccc4)cc3C)c2cc1OC | enzyme activity, inhibitor | 1 µM | inhibition | 41% |
| O=C1NC(=O)c2cc(Nc3ccc(F)cc3)c(Nc3ccc(F)cc3)cc21 | cell-free assay | 0.5 µM | remaining signal | 89.5% |
| Cn1c2c(c3ccc(Cl)c(Cl)c31)C(C#N)C1(CCOCC1)NC2=O (centres unmarked) | thermal stability, DSF | 10 µM | ΔTm | -0.4 °C |
| CCCOc1ccc([C@H]2[C@H](C(=O)O)[C@@H](c3ccc4c(c3)OCO4)CN2CC(=O)Nc2c(CC)cccc2CC)cc1 | cell-free assay, competition with immobilised ligand | 1 µM | remaining binding | 62% |
| CN1CC(Oc2cnc(C#N)cc2-c2ccn3nc(NC(=O)C4CC4)cc3c2)C1 | enzyme activity, inhibitor | 1 µM | inhibition | 14% |
| CN(C)C(=O)Cn1cc(-c2nc([C@@](C)(c3ccc(-c4cnc(N)nc4)cc3)C3CC3)no2)cn1 | cell-free assay, competition with immobilised ligand | 1 µM | remaining binding | 86% |
| COc1cc(-c2cc(-c3ccc(N4CCNCC4)cc3)cnc2C)cc(OC)c1OC | enzyme activity, inhibitor | 1 µM | inhibition | 8% |
